Experimental findings from ChEMBL document CHEMBL4513216, “Probing the Open Global Health Chemical Diversity Library for Multistage-Active Starting Points for Next-Generation Antimalarials” (ACS Infect Dis, 2020) are described below.

SMILES strings stand for the structures.

This data set is described as follows: Toxicity liver stage against HepG2, at 10uM. It counts as cell-based. Further details: test concentration 10 uM, cell line HepG2-A16-CD81EGFP. The following applies: human, HepG2-A16-CD81EGFP cells; read-out: INHIBITION
In a few lines:
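Uninfected HepG2-A16-CD81EGFP cells, 3 × 10^3 per well, 1536-well, plated on prespotted compound at 10 μM final, parasite-free screening media added to match infected plates; puromycin 10 μM positive, DMSO 0.5% negative; run in parallel with 48 h PbLuc assay at 37 °C, 5% CO2; viability by CellTiter-Glo luminescence, normalized to controls.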
Take `CCOC(=O)C1(Cc2cccc(OC)c2)CCN(Cc2ccon2)CC1`: the cytotoxicity at 10 µM stood at 2.61%.
With `CCOn1c(SC(C)C)nc2ccccc2c1=O`, the cytotoxicity at 10 µM was -5.36%.
Then `c1cncc(-c2nnc([C@H]3CCN(CC4CCCCC4)C3)o2)c1`, with -6.72%.
`O=C(c1ccno1)N1C[C@@H](F)[C@@H](OCc2nc3ccccc3o2)C1`: the cytotoxicity at 10 µM was determined as 7.61%.
Then `O=C(c1cc2c(Cl)cccc2[nH]1)N1CCN(CCc2ccccn2)CC1`, with 3.07%.
Consider `CC(O)(CNC(=O)c1c(F)cccc1Cl)c1ccco1` (stereo unspecified), for which the cytotoxicity at 10 µM came to 2.22%.
With `COCCNC(=O)NC1(c2nc(-c3ccncc3)no2)CCCCC1` the figure was -2.46%; with `CN1CCCN(C(=O)c2nc3c(n2C)CCN(c2ncccn2)C3)CC1`, -9.18%.
Turning to `CCNC(=O)c1ccc2ccc(N(CC)CC)n2c1`, the cytotoxicity at 10 µM was 1.67%.
As for `CNC(=O)[C@H]1C[C@@H]2CN(c3cc(OC)ncn3)C[C@@H]2N1C(C)C`, the cytotoxicity at 10 µM was -8.84%.
In the case of `Cc1cccc(CO[C@H]2CO[C@@]3(CCN(S(=O)(=O)N(C)C)C3)C2)n1`, the cytotoxicity at 10 µM was 7.7%.
With `CN(C)S(=O)(=O)N1C[C@@H](OCc2ccccn2)[C@H]2OCCC[C@H]21`, the cytotoxicity at 10 µM worked out at 10.7%.
With `Cc1cc(-c2cccc(C(=O)O)c2)nc(C2CCN(C(C)C)CC2)n1` the figure was -0.723%; with `Cn1nccc1CCC(=O)N1CCCC(Cc2cccnc2)C1` (stereo unspecified), -3.14%; with `Cc1nc(Nc2ncccn2)cc(C2CCCN2CC(C)C)n1` (stereo unspecified), 7.02%.
With `O=c1c(Cc2ccccc2)c(O)ccn1CCc1ccccc1` the figure was 10.3%.
With `CC(C)c1noc(C[S+]([O-])CC(=O)Nc2cc(F)ccc2F)n1` (stereo unspecified) the figure was 8.15%; with `CC(O)CN(C(=O)NC1CC1)C(C)C` (stereo unspecified), 13.1%.
As for `CC(C)(C)c1nc(CN2CCC(N3CCCCC3)CC2)no1`, the cytotoxicity at 10 µM is -0.48%.
Then `Cc1cccc(C(C)C)c1NC(=O)NCCN(C(C)C)C(C)C`, with -8.98%; and `CC(c1nc(C2CC2)no1)N1CCc2c(ncn2C)C1` (stereo unspecified), with 1.09%.
On to `O=C(c1cnc(NCc2cccnc2)c(Cl)c1)N1CCCCC1`, for which the cytotoxicity at 10 µM amounted to 8.89%.
`O=C1OCCCN1Cc1nc(-c2ccc(N3CCCCC3)cc2)no1`: the cytotoxicity at 10 µM stood at 7.04%.
With `Cc1nc(CCCNC(=O)Nc2cc(F)cc(F)c2)n[nH]1` the figure was -8.39%; with `COc1ccnc(N2CCN(Cc3ncc(-c4ccccc4)o3)CC2)n1`, -10.2%.
On to `CCc1cc(CNC(=O)N(C2CC2)C(C)c2ccco2)[nH]n1` (stereo unspecified), for which the cytotoxicity at 10 µM was 4.18%.
Then `O=C(CCn1cccn1)NCC(c1cccs1)N1CCOCC1` (stereo unspecified), with -2.49%; and `COc1ccc(CNC(C)c2ccc(Cl)cc2)c(OC)c1OC` (stereo unspecified), with 7.74%.
As for `CCc1nc(NS(=O)(=O)c2ccc(F)cc2Cl)no1`, the cytotoxicity at 10 µM amounted to 0.528%.
For the compound `Cc1cc(C(=O)CN2C(=O)c3ccccc3CS2(=O)=O)c(C)[nH]1`, the cytotoxicity at 10 µM came out at 13.5%.
As to `CCc1noc(CN(C)C(=O)c2ccnc(OC3CCC3)c2)n1`, the cytotoxicity at 10 µM stood at 4.86%.
Then `COCCOCC(=O)Nc1ccc(F)cc1C`, with 12.8%; and `Cc1cnn(C2CCN(Cc3ccccc3)C2)c1N` (stereo unspecified), with -3.76%; and `COC1CCCN(C(=O)NCCCF)C1` (stereo unspecified), with 0.215%.
With `NC(=O)NC(=O)CCSc1ccccc1Cl` the figure was 11.8%; with `CC(NC(=O)N1CCC(CO)CC1)c1csc2ccccc12` (stereo unspecified), -5.4%.
With `Cc1ccc(S(=O)(=O)NC(=O)CCOCC(C)C)s1` the figure was -5.36%; with `COCCNC(=O)c1ccc2c(=O)n3c(nc2c1)CCCCCC3`, -46.3%; with `Cc1ccc(C(C)N(C)CCS(=O)(=O)CCC(N)=O)cc1` (stereo unspecified), -52.5%.
For the compound `Cc1c(C(=O)NCC(C)C)nnn1-c1cccc2c1CCN(C)C2`, the cytotoxicity at 10 µM is -7.69%.
Then `COc1cccc(-c2ccc3nc(C4CCN(C(C)=O)CC4)nn3c2)c1`, with 9.84%; and `O=C(c1cscn1)N1CC[C@H]2[C@@H]1CCC(=O)N2c1ccccc1`, with -68.8%.
With `Cc1[nH]c2ccccc2c1-c1ccnc(N[C@H](CO)CC(C)C)n1` the figure was 0.97%; with `CC(C)S(=O)(=O)NCc1cccnc1Oc1ccc(F)cc1F`, 5.98%; with `OC1(CN2CCCC2)COCCN(c2ncnc3[nH]cnc23)C1` (stereo unspecified), 0.458%.
Then `CC(C)C(C(=O)N1CCC2(CC1)CN(C)C(=O)O2)c1ccccc1` (stereo unspecified), with -53.6%.
With `Cc1csc2c(N3CCC(NCCCC4CCOC4)CC3)ncnc12` (stereo unspecified), the cytotoxicity at 10 µM is 3.3%.
With `Cc1nccn1CCN1C(=O)CC2(CCCC2)CC1=O` the figure was -2.11%; with `CCN(CC)C(=O)Cn1cc(C(=O)NCCCc2scnc2C)nn1`, -7.38%; with `COc1c(C)cnc(CN2CCCCC2CCN2CCOCC2)c1C` (stereo unspecified), -4.27%.
With `CNC(=O)[C@@H]1C[C@@H](N)CN1Cc1ccc2cccc(OC)c2n1` the figure was 0.719%.
For `CCc1csc(CNc2cc(C)nc(-c3cccnc3)n2)n1`, the cytotoxicity at 10 µM turned out to be 4.83%.
In the case of `CC(=O)Nc1ccc(CNC(=O)CNCc2sc(C)nc2C)cc1`, the cytotoxicity at 10 µM turned out to be 6.95%.
In the case of `Cc1cccc(C(C(=O)NCc2nc(-c3ncccn3)no2)N(C)C)c1` (stereo unspecified), the cytotoxicity at 10 µM was -1.57%.
Then `Cc1nc[nH]c1-c1nccn1CCN1CCOC1=O`, with -5.58%; and `COc1ccc2nc(CCNC(=O)c3cc(CC(C)C)no3)[nH]c2c1`, with 0.808%; and `CCCNC(=O)c1ccc(S(=O)(=O)NC2(COC)CCCC2)cc1`, with -49.9%.
Consider `CC(=O)NCc1nnc2n1CCN(c1ncnc3c1CCC3)CC2`, for which the cytotoxicity at 10 µM stood at 13%.
Then `CN1CCCC1c1ccc(C(=O)Nc2c3c(nn2C)CCC3)s1` (stereo unspecified), with -7.3%; and `CSCCNc1ccc(C(=O)N(C)Cc2ccc3ccccc3n2)cn1`, with 9.65%.
Consider `CSc1nccc(N2C[C@@H](CN3CCCCC3)[C@@H](CO)C2)n1`, for which the cytotoxicity at 10 µM was -3.59%.
Turning to `Cc1ccc(C)c(C(=O)Nc2ccc(OC3CCN(C)CC3)cc2)c1`, the cytotoxicity at 10 µM stood at 8.97%.
For the compound `COc1cccc(Cc2nc3c([nH]2)CC(C)(C)CNC3=O)c1OC`, the cytotoxicity at 10 µM is -2.88%.
As to `COC(=O)c1ccc(CNCc2ccn(C)n2)cc1`, the cytotoxicity at 10 µM is -2.64%.
As to `CC(NC(=O)NCCN1CCCC1)c1nncn1C` (stereo unspecified), the cytotoxicity at 10 µM was -5.68%.
Regarding `NC(=O)C1CCN(C(=O)NCc2cccnc2OCC(F)(F)F)C1` (stereo unspecified), the cytotoxicity at 10 µM was -11.2%.
Turning to `CN(C)c1cc2c(nn1)CCN(C(=O)C1Cc3ccccc3O1)C2` (stereo unspecified), the cytotoxicity at 10 µM was -18.5%.
With `Cc1cc(C)n(CC2CCCCN2C(=O)c2ccc3c(c2)COC3)n1` (stereo unspecified) the figure was -24.4%; with `CCn1ncc2c1CCCC2NCc1ccccc1N1CCOCC1` (stereo unspecified), -7.66%.
With `Cn1cc(C2CCCN2Cc2csc(C(C)(C)C)n2)cn1` (stereo unspecified) the figure was -4.87%.
Then `CC(C)c1n[nH]c(C(=O)Nc2cc[nH]n2)c1Br`, with -9.73%; and `Cc1cnn(CC(C)NCc2ccc(S(C)(=O)=O)cc2)c1` (stereo unspecified), with 4.62%.
Consider `CCN1CCN(CC(O)c2ccc(OC(F)(F)F)cc2)CC1` (stereo unspecified), for which the cytotoxicity at 10 µM is -4.47%.
As for `Nc1nc(C(=O)NCC2CCC3(CCNCC3)CO2)cs1` (stereo unspecified), the cytotoxicity at 10 µM was 21%.
For the compound `Cn1cc(CNC2CCc3c(ccc(=O)n3Cc3cccnc3)C2)cn1` (stereo unspecified), the cytotoxicity at 10 µM is -108%.
With `Cc1ccc(CN2CCOC3(CCN(C(=O)C4CC=CC4)CC3)C2)cc1` the figure was 15.5%; with `CN(C)C(=O)C1CCC2(CCN(Cc3cnn(C)c3)CC2)C1` (stereo unspecified), 5.01%; with `COCCN1CCC2(CC1)CC(NC(=O)C(C)C)c1ccccc1O2` (stereo unspecified), 3.82%.
Turning to `Cc1ccc(CN2CCO[C@H]3[C@H](OCc4cccnc4)CC[C@@H]32)o1`, the cytotoxicity at 10 µM was found to be 6.22%.
With `COCCN1C(=O)C2(CCN(CC3CC3)CC2)c2ccccc21` the figure was -115%; with `c1cnc(N2CCCC3(CCN(CC4CCC4)C3)C2)nc1` (stereo unspecified), -82.8%; with `O=C(c1cccnc1)N1CCN2C[C@H](Oc3cncnc3)C[C@H]2C1`, 8.1%.
In the case of `c1ccc(O[C@@H]2CC[C@H]3[C@H]2OCCN3CC2CCOCC2)nc1`, the cytotoxicity at 10 µM is -1.02%.
Then `CC(C)OCCCN(CC(=O)N1CCNCC1)C(=O)c1ccc(F)cc1`, with 8.85%.
Regarding `Fc1cnc(N2CCN3C[C@H](Oc4cncnc4)C[C@H]3C2)nc1`, the cytotoxicity at 10 µM was -5.38%.
With `O=S(=O)(c1ccccc1)N1CCC2(CCCN2Cc2cccnc2)C1` (stereo unspecified) the figure was -73.5%.
With `CNCC(=O)N1CCC(c2ccnc(Nc3ccc(C)cn3)n2)C1` (stereo unspecified) the figure was -2.29%; with `COCCN1CCO[C@H]2CCN(C(=O)c3ccnnc3)CC[C@@H]21`, 0.196%; with `CNC(=O)C1Cn2ccnc2C2(CCN(Cc3nccs3)CC2)O1` (stereo unspecified), -67.2%.
For the compound `CNC(=O)CC1CC2(CCN(c3ncccn3)CC2)c2ccccc21` (stereo unspecified), the cytotoxicity at 10 µM worked out at 11.6%.
`N#Cc1cccc(CN2CC[C@@H]3CN(c4ncccn4)CCO[C@@H]3C2)c1`: the cytotoxicity at 10 µM is -6.51%.
Consider `Cc1nc(CN2CCc3ncnc(C)c3CC2)cs1`, for which the cytotoxicity at 10 µM is -1.8%.
Take `Cc1nc(C2(O)CCCNCC2)sc1CCOc1ccccc1Cl` (stereo unspecified): the cytotoxicity at 10 µM is -28.1%.
With `COCCN1CCCn2cnc(CNC3CCCC3)c2C1` the figure was 4.92%; with `Cc1ccnn1CCC(=O)N1C[C@@H]2CC[C@H]1CN(CC(=O)N(C)C)C2`, 8.42%; with `Oc1coc2cc(OC[C@@H]3CCCN4CCCC[C@H]34)ccc12`, 1.96%.
